Calls of active or inactive are those of the source. The rule behind the calls is not given here.
How the values were obtained:
Danio rerio [1] = species on record: Danio rerio; experiment: Prevention of doxorubicin-induced Zebrafish mortality assessed as survival rate at 5 uM incubated for 48 hrs by inverted fluorescence microscopy (reference value: 52%); format: functional
Danio rerio [2] = species on record: Danio rerio; experiment: Prevention of doxorubicin-induced Zebrafish mortality assessed as increase in survival rate incubated for 48 hrs by inverted fluorescence microscopy; format: functional, organism-based; conditions: dose 5-40 µM
How it was run: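 Wild-type embryos, 24 hpf, 20 per well in 1 mL egg water, exposed to DOX (100 μM) with or without test compound (5, 15, 40 μM) for 48 h. Survival scored at 96 hpf by inverted fluorescence microscopy; no motion on touch, or loss of atrial and ventricular contractility, counted as dead. Mean ± S.D., n = 4.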

Danio rerio [3] = species on record: Danio rerio; experiment: Prevention of doxorubicin-induced Zebrafish mortality assessed as survival rate at 40 uM incubated for 48 hrs by inverted fluorescence microscopy (reference value: 52%); format: functional
Danio rerio [4] = species on record: Danio rerio; experiment: Prevention of doxorubicin-induced Zebrafish mortality assessed as survival rate at 15 uM incubated for 48 hrs by inverted fluorescence microscopy (reference value: 52%); format: functional
Danio rerio [5] = species on record: Danio rerio; experiment: Cardioprotective activity in (cmlc2:GFP) transgenic Zebrafish assessed as reduction in doxorubicin-induced cardiac impairment measured after 48 hrs; format: functional, organism-based
How it was run: (§1)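 Tg(cmlc2:GFP) embryos, 24 hpf, 20 per well, exposed to DOX (80 μM) with or without test compound at its optimum concentration for 48 h. At 72 hpf, heart rate, fractional shortening, stroke volume and cardiac output were derived from fluorescence imaging of atrium and ventricle. Mean ± S.D., n = 4.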

Danio rerio [6] = species on record: Danio rerio; experiment: Cardioprotective activity against doxorubicin-induced (cmlc2:GFP) transgenic Zebrafish assessed as protection of heart measured after 48 hrs; format: functional, organism-based; conditions: dose 20-60 µM; how it was run: as §1
Danio rerio [7] = species on record: Danio rerio; experiment: Cardioprotective activity against doxorubicin-induced (cmlc2:GFP) transgenic Zebrafish assessed as protection of heart function loss measured after 48 hrs; format: functional, organism-based; conditions: dose 20-60 µM; how it was run: as §1
Danio rerio [8] = experiment: Cardioprotective activity in (cmlc2:GFP) transgenic Zebrafish assessed as reduction in doxorubicin-induced cardiac edema measured after 48 hrs; format: functional, organism-based
Danio rerio [9] = species on record: Danio rerio; experiment: Cardioprotective activity in (cmlc2:GFP) transgenic Zebrafish assessed as prevention of doxorubicin-induced heart shape change measured after 48 hrs; format: functional, organism-based
Danio rerio [10] = species on record: Danio rerio; experiment: Cardioprotective activity against Zebrafish assessed as reduction in doxorubicin-induced increase in natriuretic peptide mRNA level by qRT-PCR analysis; format: functional, organism-based; conditions: dose 20-40 µM
How it was run: (§2)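 Zebrafish embryos, either controls or exposed to doxorubicin with or without test compound. ANP and cTnT mRNA levels measured relative to control. Mean ± S.D., n = 4.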

Danio rerio [11] = species on record: Danio rerio; experiment: Cardioprotective activity against Zebrafish assessed as reduction in doxorubicin-induced increase in Cardiac troponin T mRNA level by qRT-PCR analysis; format: functional, organism-based; conditions: dose 20-40 µM; how it was run: as §2
H9c2 [12] = experiment: Cardioprotective activity against doxorubicin-induced rat H9c2 cells assessed as protection of cell damage measured after 48 hrs by CCK8 assay; format: functional, cell-based; conditions: dose 0.5-12.5 µM
How it was run: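 H9c2 cells grown in DMEM with 10% FBS and penicillin/streptomycin at 37 °C, 5% CO2, used at 70% confluence. Exposed to DOX (10 μM) with or without test compound (0.5–12.5 μM) for 48 h. CCK-8 (0.5 mg/mL) then added for 4 h to read viability.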

H9c2 [13] = experiment: Cardioprotective activity against rat H9c2 cells assessed as inhibition of doxorubicin-induced ROS production preincubated for 48 hrs followed by loading with DCFDA dye for 40 mins by DCF-DA probe based fluorescence assay; format: functional, cell-based; conditions: dose 1-10 µM
How it was run: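 H9c2 cells exposed for 48 h with or without test compound, then loaded with DCFH-DA (5 μM final, in DMEM) for 40 min at 37 °C. Cells washed three times with PBS; DCF fluorescence read by confocal microscopy as the ROS level. Mean ± S.D., n = 3.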

H9c2 [14] = experiment: Cardioprotective activity against rat H9c2 cells assessed as inhibition of doxorubicin-induced mitochondrial membrane potential loss incubated for 48 hrs by JC1 staining based confocal microscopy; conditions: dose 1-10 µM

Compound	Activity (Danio rerio [1]) [%]	Activity (Danio rerio [3])	Activity (Danio rerio [4])	also measured
C[C@@H]1CC(=O)NN=C1c1ccc(NN=C(C#N)C#N)cc1 [LEVOSIMENDAN]	58	74%	69%	Activity (Danio rerio [2]): Dose-Dependent Effect
CC(=O)OC[C@@H]1C(=O)[C@@]2(C)CC[C@H]3[C@]4(C)CCC[C@@](C)(C(=O)O)[C@H]4CC[C@@]13C2		inactive		
COc1ccc(C(=O)OC[C@@H]2[C@@H](O)[C@@]3(C)CC[C@H]4[C@]5(C)CCC[C@@](C)(N)[C@H]5CC[C@@]24C3)c(OC)c1OC		Active		
COc1cccc(C(=O)OC[C@@H]2C(=O)[C@@]3(C)CC[C@H]4[C@]5(C)CCC[C@@](C)(C(=O)O)[C@H]5CC[C@@]24C3)c1OC		70%		
COc1ccc(C(=O)OC[C@@H]2C(=O)[C@@]3(C)CC[C@H]4[C@]5(C)CCC[C@@](C)(C(=O)O)[C@H]5CC[C@@]24C3)cc1OC		Active		Activity (Danio rerio [3]; record 2): >70%
COc1ccc(COC(=O)[C@]2(C)CCC[C@@]3(C)[C@@H]4CC[C@@]5(C)C[C@]4(CC[C@@H]32)CC5=O)cc1			60%	
COc1ccc(C(=O)OC[C@@H]2[C@@H](O)[C@@]3(C)CC[C@H]4[C@]5(C)CCC[C@@](C)(C(=O)O)[C@H]5CC[C@@]24C3)cc1		>70%		
C[C@]12CC[C@H]3[C@]4(C)CCC[C@@](C)(C(=O)O)[C@H]4CC[C@@]3(C1)[C@H](CO)[C@H]2O	60	60%	60%	
C[C@]12CC[C@H]3[C@]4(C)CCC[C@@](C)(N)[C@H]4CC[C@@]3(C1)[C@H](CO)[C@H]2O		inactive		
COc1cc(C(=O)OC[C@@H]2C(=O)[C@@]3(C)CC[C@H]4[C@]5(C)CCC[C@@](C)(N)[C@H]5CC[C@@]24C3)cc(OC)c1OC		87%		Activity (Danio rerio [2]): Dose-Dependent Effect; Activity (Danio rerio [5]): Dose-Dependent Effect; Activity (Danio rerio [6]): Dose-Dependent Effect; Activity (Danio rerio [7]): Dose-Dependent Effect; Activity (Danio rerio [8]): Dose-Dependent Effect; Activity (Danio rerio [9]): Dose-Dependent Effect
C[C@]12CC[C@H]3[C@]4(C)CCC[C@@](C)(N)[C@H]4CC[C@@]3(C1)[C@H](COC(=O)c1cccnc1)[C@H]2O		Active		
COc1ccc(C(=O)OC[C@@H]2C(=O)[C@@]3(C)CC[C@H]4[C@]5(C)CCC[C@@](C)(N)[C@H]5CC[C@@]24C3)c(OC)c1OC		98%		Activity (Danio rerio [2]): Dose-Dependent Effect; Activity (Danio rerio [10]): Dose-Dependent Effect; Activity (Danio rerio [5]): Dose-Dependent Effect; Activity (Danio rerio [6]): Dose-Dependent Effect; Activity (Danio rerio [11]): Dose-Dependent Effect; Activity (Danio rerio [7]): Dose-Dependent Effect; Activity (Danio rerio [8]): Dose-Dependent Effect; Activity (H9c2 [12]): Dose-Dependent Effect; Activity (H9c2 [13]): Dose-Dependent Effect; Activity (Danio rerio [9]): Dose-Dependent Effect; Activity (H9c2 [14]): Dose-Dependent Effect
C[C@]12CC[C@H]3[C@]4(C)CCC[C@@](C)(C(=O)O)[C@H]4CC[C@@]3(C1)[C@H](COC(=O)C1CCCCC1)[C@H]2O		inactive		
C=C1C(=O)[C@@]2(C)CC[C@@H]3[C@]1(CC[C@H]1[C@@]3(C)CCC[C@@]1(C)C(=O)O)C2	50	26%	38%	
COC(=O)[C@]1(C)CCC[C@@]2(C)[C@@H]3CC[C@@]4(C)C[C@]3(CC[C@@H]21)CC4=O		60%		
C[C@@]12CC[C@@H]3[C@@](CC[C@H]4[C@@]3(C)CCC[C@@]4(C)C(=O)O)(CC1=O)C2 [ISOSTEVIOL]	57	inactive	inactive	Activity (Danio rerio [5]): Dose-Dependent Effect; Activity (Danio rerio [6]): Dose-Dependent Effect; Activity (Danio rerio [7]): Dose-Dependent Effect; Activity (Danio rerio [8]): Dose-Dependent Effect; Activity (Danio rerio [9]): Dose-Dependent Effect
C[C@@]12CC[C@@H]3[C@@](CC[C@H]4[C@@]3(C)CCC[C@@]4(C)C(=O)OCc3ccccc3)(CC1=O)C2	60			
COc1ccc(C(=O)OC[C@@H]2C(=O)[C@@]3(C)CC[C@H]4[C@]5(C)CCC[C@@](C)(C(=O)O)[C@H]5CC[C@@]24C3)c(OC)c1OC	77	77%	77%	Activity (Danio rerio [2]): Dose-Dependent Effect; Activity (Danio rerio [5]): Dose-Dependent Effect; Activity (Danio rerio [6]): Dose-Dependent Effect; Activity (Danio rerio [7]): Dose-Dependent Effect; Activity (Danio rerio [8]): Dose-Dependent Effect; Activity (Danio rerio [9]): Dose-Dependent Effect
C[C@]12CC[C@H]3[C@]4(C)CCC[C@@](C)(C(=O)O)[C@H]4CC[C@@]3(C1)[C@H](COC(=O)C1CCCCC1)C2=O		inactive		
COc1ccc(CC(=O)OC[C@@H]2[C@@H](O)[C@@]3(C)CC[C@H]4[C@]5(C)CCC[C@@](C)(C(=O)O)[C@H]5CC[C@@]24C3)cc1		>70%		
C[C@@]12CC[C@@H]3[C@@](CC[C@H]4[C@@]3(C)CCC[C@@]4(C)N)(CC1=O)C2	85			Activity (Danio rerio [2]): Dose-Dependent Effect; Activity (Danio rerio [5]): Dose-Dependent Effect; Activity (Danio rerio [6]): Dose-Dependent Effect; Activity (Danio rerio [7]): Dose-Dependent Effect; Activity (Danio rerio [8]): Dose-Dependent Effect; Activity (Danio rerio [9]): Dose-Dependent Effect
COc1cccc(C(=O)OC[C@@H]2[C@@H](O)[C@@]3(C)CC[C@H]4[C@]5(C)CCC[C@@](C)(N)[C@H]5CC[C@@]24C3)c1OC		Active		
CC(=O)OC[C@@H]1[C@@H](O)[C@@]2(C)CC[C@H]3[C@]4(C)CCC[C@@](C)(C(=O)O)[C@H]4CC[C@@]13C2		inactive		
COc1cc(C(=O)OC[C@@H]2[C@@H](O)[C@@]3(C)CC[C@H]4[C@]5(C)CCC[C@@](C)(N)[C@H]5CC[C@@]24C3)cc(OC)c1OC		Active		
COc1cc(C(=O)OC[C@@H]2C(=O)[C@@]3(C)CC[C@H]4[C@]5(C)CCC[C@@](C)(C(=O)O)[C@H]5CC[C@@]24C3)cc(OC)c1OC	68	68%	68%	Activity (Danio rerio [2]): Dose-Dependent Effect; Activity (Danio rerio [5]): Dose-Dependent Effect; Activity (Danio rerio [6]): Dose-Dependent Effect; Activity (Danio rerio [7]): Dose-Dependent Effect; Activity (Danio rerio [8]): Dose-Dependent Effect; Activity (Danio rerio [9]): Dose-Dependent Effect
COc1ccc(C(=O)OC[C@@H]2[C@@H](O)[C@@]3(C)CC[C@H]4[C@]5(C)CCC[C@@](C)(N)[C@H]5CC[C@@]24C3)cc1		Active		
COc1ccc(C(=O)OC[C@@H]2[C@@H](O)[C@@]3(C)CC[C@H]4[C@]5(C)CCC[C@@](C)(C(=O)O)[C@H]5CC[C@@]24C3)cc1OC		>70%		
Cc1ccc(S(=O)(=O)OC[C@@H]2[C@@H](O)[C@@]3(C)CC[C@H]4[C@]5(C)CCC[C@@](C)(C(=O)O)[C@H]5CC[C@@]24C3)cc1	60	60%	60%	
Cc1ccc(S(=O)(=O)OC[C@@H]2C(=O)[C@@]3(C)CC[C@H]4[C@]5(C)CCC[C@@](C)(C(=O)O)[C@H]5CC[C@@]24C3)cc1	60	60%	60%	
